These results are taken from ChEMBL document CHEMBL1138362, “Dihydro-alkylthio-benzyl-oxopyrimidines as inhibitors of reverse transcriptase: synthesis and rationalization of the biological data on both wild-type enzyme and relevant clinical mutants” (J Med Chem, 2007).

The target in assay [1] is Human immunodeficiency virus type 1 reverse transcriptase (Human immunodeficiency virus 1) (UniProt Q72547). In words: Antiviral activity against wild type HIV1 reverse transcriptase.
Assay [2] has as its system Human immunodeficiency virus 1 [K103N]. In words: Antiviral activity against HIV1 reverse transcriptase K103N mutant.
The subject of assay [3] is Human immunodeficiency virus type 1 reverse transcriptase (Human immunodeficiency virus 1), Q72547 [Y181I]. In words: Antiviral activity against HIV1 reverse transcriptase Y181I mutant.
Assay [4] deals with Human immunodeficiency virus 1. Kind of assay: Antiviral activity against wild type HIV1 NL4-3 in MT4 cells after 5 days by MTT method. The assay is classed as functional, organism-based. To be noted: Human immunodeficiency virus 1, NL4-3, MT4, 120 h. In a few lines:
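MT-4 lymphoid cells, infected with HIV-1 or mock-infected (for cytotoxicity), held with a range of drug concentrations; viable cells scored at day 5 post-infection by tetrazolium (MTT) colorimetry.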

For assay [5], the system named is Human immunodeficiency virus 1. Kind of assay: Antiviral activity against HIV1 with reverse transcriptase K103N mutation in MT4 cells after 5 days by MTT method. The assay is classed as functional, organism-based. To be noted: Human immunodeficiency virus 1, MT4, 120 h. In a few lines: (§1)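 MT-4 cells from the NIH AIDS Reagent Program were infected with mutant HIV-1 (K103N or Y188L, from the MRC Centralised Facility) in the presence of graded drug concentrations. Mock-infected cells were used for cytotoxicity. Viable cells were counted by MTT colorimetry at day 5 post-infection.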
(In general: Formazan colour is commonly taken as a measure of viable cells.)

For assay [6], the system named is Human immunodeficiency virus 1. Kind of assay: Antiviral activity against HIV1 with reverse transcriptase Y181C mutation in MT4 cells after 5 days by MTT method. The assay is classed as functional, organism-based. To be noted: Human immunodeficiency virus 1, MT4, 120 h.
For assay [7], the system named is Human immunodeficiency virus 1. Kind of assay: Antiviral activity against HIV1 with reverse transcriptase Y188L mutation in MT4 cells after 5 days by MTT method. The assay is classed as functional, organism-based. To be noted: Human immunodeficiency virus 1, MT4, 120 h. In a few lines: as §1
Assay [8] concerns Human immunodeficiency virus 1. Kind of assay: Antiviral activity against HIV1 with reverse transcriptase IRLL98 mutation in MT4 cells after 5 days by MTT method relative to wild type NL4-3. The assay is classed as functional.

For `CCc1c(Cc2c(Cl)cccc2Cl)nc(SCc2ccc(C#N)cc2)[nH]c1=O`, the ID50 is 0.1 µM in assay [1], more than 20 µM in assay [2] and more than 20 µM in assay [3]. Besides, the EC50 in assay [4] is 0.044 µM; in assay [5], 8.84 µM; in assay [6] it was 3.05 µM; in assay [7], more than 58.1 µM. In assay [8], this molecule returned a Fold change of 194.

Turning to `CCc1c(Cc2c(F)cccc2F)nc(SCc2ccc(C#N)cc2)[nH]c1=O`, the ID50 in assay [1] is 0.17 µM; in assay [2], 7.5 µM; in assay [3] it was more than 20 µM. Besides, the EC50 is 0.075 µM in assay [4], 7.78 µM in assay [5], 1.33 µM in assay [6] and more than 63 µM in assay [7]. Besides, the Fold change in assay [8] came to 45.3.

`Cc1cn([C@H]2C[C@H](N=[N+]=[N-])[C@@H](CO)O2)c(=O)[nH]c1=O` [ZIDOVUDINE]: the Fold change in assay [8] turned out to be 3.

For `Cc1c(Cc2c(F)cccc2F)nc(SCc2ccc3c(c2)OCO3)[nH]c1=O`, the ID50 in assay [1], in assay [2] and in assay [3] was more than 20 µM throughout. The EC50 was 0.15 µM in assay [4], 10.2 µM in assay [5], 1.32 µM in assay [6] and more than 62.2 µM in assay [7]. In assay [8], the Fold change is 1.8.

`COc1ccc(CSc2nc(Cc3c(F)cccc3F)c(C)c(=O)[nH]2)cc1OC`: the ID50 is 0.5 µM in assay [1], more than 20 µM in assay [2] and more than 20 µM in assay [3]. Also, the EC50 was 0.2 µM in assay [4], 9.33 µM in assay [5], 0.74 µM in assay [6] and more than 39.7 µM in assay [7]. For the same molecule, the Fold change in assay [8] amounted to 1.5.

For the molecule `Cc1c(Cc2c(Cl)cccc2Cl)nc(SCC(=O)c2ccc(C#N)cc2)[nH]c1=O`, the ID50 in assay [1] was 0.2 µM; in assay [2], more than 20 µM; in assay [3], more than 20 µM. Moreover, the half-maximal effective concentration (EC50) is 1.08 µM in assay [4], 12.2 µM in assay [5], 1.31 µM in assay [6] and more than 56.3 µM in assay [7]. In addition, in assay [8], the Fold change is 3.2.

As to `COC(=O)c1ccc(CSc2nc(Cc3c(F)cccc3F)c(C)c(=O)[nH]2)cc1`, the values for the ID50 in assay [1], in assay [2] and in assay [3] were 0.5 µM, more than 20 µM and more than 20 µM, respectively. For the same molecule, the EC50 in assay [4] was 0.142 µM; in assay [5], 11.2 µM; in assay [6], 1.35 µM; in assay [7], more than 34.1 µM. In assay [8], this molecule had a Fold change of 6.9.

What is called EC50 is the concentration that produces a half-maximal response. Low values mean an effect from little substance, high ones a need for much substance.
